Laboratory results as given in ChEMBL document CHEMBL1149380, “Synthesis of thieno[2,3-b]pyridinones acting as cytoprotectants and as inhibitors of [3H]glycine binding to the N-methyl-D-aspartate (NMDA) receptor” (J Med Chem, 2006).

How the values were obtained:
Glutamate NMDA receptor = test: Inhibition of [3H]glycine binding to NMDA receptor in rat brain membranes; type: cell membranes
Summary of the method: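 [3H]glycine displaced from rat hippocampal membranes in presence of 10 µM glutamic acid; 4-5 inhibitor concentrations giving 20-90% inhibition of specific binding; Ki derived; number of experiments given per value.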

Rattus norvegicus [1] = test: Effect on brain tissue level after 6 min at 5 mg/kg, iv; type: ADME, organism-based, Wistar; design: dose 5 mg/kg, route intravenous; details: in vivo, 0.1 h
Summary of the method: (§1)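 Male Wistar rats given 5 mg/kg intravenously; plasma and brain tissue levels measured at 6 min and 1 h, n = 3 per time; brain expressed as µmol/kg.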

Rattus norvegicus [2] = test: Effect on brain tissue level after 1h at 5 mg/kg, iv; type: ADME, organism-based, Wistar; design: dose 5 mg/kg, route intravenous; details: in vivo; summary of the method: as §1
Mus musculus [3] = test: Protection of mice against maximal e-shock at 0.7 mg/kg; type: functional
Summary of the method: (§2)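 Male Swiss mice, 10 per dose, dosed intraperitoneally (vehicle 8 parts DMSO, 10 parts H2O); doses spanned 0.3-100 mg/kg depending on compound. Maximal electroshock applied 30 or 60 min later; tonic hind limb extension scored as unprotected. Dose-response fitted to a hyperbolic function giving ID50.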

L cells = test: Cytotoxicity against mouse fibroblast L(tk-) cells transfected with human NMDA using LDH assay; type: functional, cell-based; details: L929
Summary of the method: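 Mouse L(tk-) fibroblast clone L12-G10 co-transfected with dexamethasone-inducible human NR1a/NR2A; seeded 15 × 10^3 cells/well, grown overnight, then receptor expression induced with 4 µM dexamethasone in Mg2+-free medium with 5% FCS (supplies glutamate and glycine) and 50 mM KCl. Compounds added at increasing, trypan-blue-verified nontoxic concentrations for 24 h. Cell death read as LDH release (INT formazan, 490 nm) relative to total LDH; four-parameter logistic fit for IC50.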

Rattus norvegicus [4] = test: Effect on brain tissue level after 6 min at 10mg/kg, iv; type: ADME, organism-based, Wistar; details: in vivo, 0.1 h
Summary of the method: (§3)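 Male Wistar rats given 10 mg/kg intravenously; plasma and brain tissue levels measured 6 min (n = 3) and 1 h (n = 3) after dosing; brain expressed as µmol/kg.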

Mus musculus [5] = test: Protection of mice against maximal e-shock after 30 min at 43 mg/kg; type: functional; summary of the method: as §2
Rattus norvegicus [6] = test: Effect on brain tissue level after 1h at 10 mg/kg, iv; type: ADME, organism-based, Wistar; design: dose 10 mg/kg, route intravenous; details: in vivo; summary of the method: as §3
Mus musculus [7] = test: Protection of mice against maximal e-shock after 30 min at 15.5 mg/kg; type: functional; summary of the method: as §2
Mus musculus [8] = test: Protection of mice against maximal e-shock after 60 min at 13.5 mg/kg; type: functional; summary of the method: as §2
D(2) dopamine receptor = D(2) dopamine receptor (Rattus norvegicus, UniProt P61169); test: Displacement of [3H]raclopride from dopamine receptor D2 in rat striatal membrane; type: cell membranes, Striatum
Mus musculus [9] = test: Protection of mice against maximal e-shock at 30 mg/kg; type: functional; summary of the method: as §2

Chain of D(2) dopamine receptor (P61169 whole entry): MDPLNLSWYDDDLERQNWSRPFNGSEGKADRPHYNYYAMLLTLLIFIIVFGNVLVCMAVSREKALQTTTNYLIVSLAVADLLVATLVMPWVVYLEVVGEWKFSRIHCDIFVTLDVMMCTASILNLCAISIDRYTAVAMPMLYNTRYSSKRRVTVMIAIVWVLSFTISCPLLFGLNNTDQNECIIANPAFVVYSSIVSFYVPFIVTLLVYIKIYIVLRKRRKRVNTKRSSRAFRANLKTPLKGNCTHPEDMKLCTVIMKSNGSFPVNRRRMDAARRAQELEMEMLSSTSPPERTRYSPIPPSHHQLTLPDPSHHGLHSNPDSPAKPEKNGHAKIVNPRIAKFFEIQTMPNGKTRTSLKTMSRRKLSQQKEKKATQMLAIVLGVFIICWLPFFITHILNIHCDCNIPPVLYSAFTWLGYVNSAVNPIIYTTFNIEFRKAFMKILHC

Row | Compound | Ki (Glutamate NMDA receptor) [nM] | IC50 (L cells) [µM] | further results
1 | CC(C)c1c(Cl)sc2nc(S)c(-c3ccccc3)c(O)c12 | 890 |  | 
2 | Oc1nc2sccc2c(O)c1-c1ccccc1 | 16400 |  | 
3 | CCc1csc2nc(O)c(-c3ccccc3)c(O)c12 | 530 |  | 
4 | NCCc1c(Cl)sc2nc(O)c(-c3ccccc3)c(O)c12 | 4550 |  | IC50 (D(2) dopamine receptor): > 10 µM
5 | CC1=C(CN)SC2NC(=O)C(c3cccc(Oc4ccccc4)c3)=C(O)C12 (centres undefined) | 1980 |  | 
6 | CCC(C)c1csc2nc(O)c(-c3ccccc3)c(O)c12 (centres undefined) | 940 |  | 
7 | O=c1[nH]c2ccccc2c(O)c1-c1ccccc1 | 12200 |  | 
8 | Oc1nc2sc3c(c2c(O)c1-c1cccs1)CCCC3 | 23100 |  | 
9 | NCCc1c(Cl)sc2[nH]c(=O)c(-c3cccc(Oc4ccccc4)c3)c(O)c12 | 16500 |  | IC50 (D(2) dopamine receptor): > 30 µM
10 | Cc1csc2nc(O)c(-c3ccccc3)c(O)c12 | 8300 |  | 
11 | Cc1cc2c(O)c(-c3ccccc3)c(O)nc2s1 | 9500 |  | 
12 | Oc1nc2scc(C3CC3)c2c(O)c1-c1ccccc1 | 4750 |  | 
13 | CC(C)c1csc2nc(O)c(-c3ccccc3)c(O)c12 | 1530 |  | 
14 | Cc1cc2c(O)c(-c3cccs3)c(O)nc2s1 | 22700 |  | 
15 | Oc1nc2sc(Br)cc2c(O)c1-c1ccccc1 | 1770 |  | 
16 | Oc1nc2sc3c(c2c(O)c1-c1ccccc1)CCCC3 | 4300 |  | 
17 | Cc1csc2nc(O)c(-c3cccs3)c(O)c12 | 34000 |  | 
18 | Cc1sc2nc(O)c(-c3ccccc3)c(O)c2c1C | 1270 |  | 
19 | Oc1nc2ccsc2c(O)c1-c1ccccc1 | 97500 |  | 
20 | CCc1cc2c(O)c(-c3ccccc3)c(O)nc2s1 | 3100 |  | 
21 | Oc1nc2sc(Cl)c(C3CCCCC3)c2c(O)c1-c1cccc(Oc2ccccc2)c1 | > 30000 | > 50 | 
22 | Oc1nc2cscc2c(O)c1-c1ccccc1 | 26000 |  | 

Molecules with a lower Ki (Glutamate NMDA receptor), results first:

Row | Ki (Glutamate NMDA receptor) [nM] | Compound | IC50 (L cells) [µM] | further results
23 | 392 | Oc1nc2sc3c(c2c(O)c1-c1cccc(Oc2ccccc2)c1)CCCC3 | > 30 | 
24 | 390 | Cc1c(Br)sc2nc(O)c(-c3ccccc3)c(O)c12 |  | 
25 | 368 | Oc1nc2sccc2c(O)c1-c1cccc(Oc2ccccc2)c1 | 89.2 | 
26 | 330 | Cc1csc2nc(O)c(-c3cccc(Oc4ccccc4)c3)c(O)c12 | > 250 | 
27 | 267 | Cc1c(Cl)sc2nc(O)c(-c3ccccc3)c(O)c12 |  | 
28 | 179 | CCc1csc2nc(O)c(-c3cccc(Oc4ccccc4)c3)c(O)c12 | > 50 | 
29 | 151 | O=c1[nH]c2cc(Cl)ccc2c(O)c1-c1ccccc1 |  | 
30 | 139 | CC(C)c1c(Cl)sc2nc(S)c(-c3cccc(Oc4ccccc4)c3)c(O)c12 |  | 
31 | 118 | Oc1nc2sc3c(c2c(O)c1-c1cccc(Oc2ccccc2)c1)CCC3 |  | 
32 | 96 | CCC(C)c1csc2nc(O)c(-c3cccc(Oc4ccccc4)c3)c(O)c12 (centres undefined) | > 50 | 
33 | 80 | CCCCCCc1c(Cl)sc2nc(O)c(-c3cccc(Oc4ccccc4)c3)c(O)c12 | > 50 | 
34 | 69 | OCc1c(Cl)sc2nc(O)c(-c3cccc(Oc4ccccc4)c3)c(O)c12 |  | 
35 | 58 | Oc1nc2sc(Cl)c(C3CC3)c2c(O)c1-c1ccccc1 |  | 
36 | 37 | Oc1nc2sc3c(c2c(O)c1-c1cccc(Oc2ccccc2)c1)CCCS3 | > 250 | 
37 | 36 | COCc1csc2nc(O)c(-c3cccc(Oc4ccccc4)c3)c(O)c12 | 55.8 | 
38 | 23 | Cc1c(Cl)sc2nc(O)c(-c3cccc(Oc4ccccc4)c3)c(O)c12 | > 200 | 
39 | 16.6 | Oc1nc2sc(Cl)cc2c(O)c1-c1cccc(Oc2ccccc2)c1 | 15.4 | Activity (Mus musculus [9]): 10%
40 | 10.5 | CCc1c(Br)sc2nc(O)c(-c3ccccc3)c(O)c12 |  | 
41 | 9.5 | Oc1nc2sc(Cl)c(C3CC3)c2c(O)c1-c1cccc(Oc2ccccc2)c1 |  | 
42 | 8.9 | CCc1c(Cl)sc2nc(O)c(-c3ccccc3)c(O)c12 |  | 
43 | 6.6 | CC(C)c1c(Cl)sc2nc(O)c(-c3ccccc3)c(O)c12 |  | 
44 | 5.8 | CCC(C)c1c(Cl)sc2nc(O)c(-c3ccccc3)c(O)c12 (centres undefined) |  | 
45 | 4.12 | CCCc1c(Cl)sc2nc(O)c(-c3cccc(Oc4ccccc4)c3)c(O)c12 | 15.9 | 
46 | 3.3 | CC(C)(C)c1c(Cl)sc2nc(O)c(-c3cccc(Oc4ccccc4)c3)c(O)c12 | 15.5 | 
47 | 2 | CCC(C)c1c(Cl)sc2nc(O)c(-c3cccc(Oc4ccccc4)c3)c(O)c12 (centres undefined) | 7.9 | 
48 | 1.6 | COCc1c(Cl)sc2nc(O)c(-c3cccc(Oc4ccccc4)c3)c(O)c12 | 15.7 | Activity (Mus musculus [9]): 30%
49 | 1.46 | CC(C)c1c(Cl)sc2nc(O)c(-c3cccc(Oc4ccccc4)c3)c(O)c12 | 5.2 | brain level (Rattus norvegicus [4]): 3.5 µmol/kg; Activity (Mus musculus [5]): 50%; brain level (Rattus norvegicus [6]): 0.28 µmol/kg
50 | 1.4 | O=c1[nH]c2cc(Cl)ccc2c(O)c1-c1cccc(Oc2ccccc2)c1 |  | brain level (Rattus norvegicus [1]): 5.5 µmol/kg; brain level (Rattus norvegicus [2]): 1.4 µmol/kg; Activity (Mus musculus [3]): 50%
51 | 1.11 | CCc1c(Cl)sc2nc(O)c(-c3cccc(Oc4ccccc4)c3)c(O)c12 |  | Activity (Mus musculus [7]): 50%; Activity (Mus musculus [8]): 50%
